From ChEMBL document CHEMBL2021813, “Semisynthetic neoclerodanes as kappa opioid receptor probes” (Bioorg Med Chem, 2012) come the findings set out here.

The target in data set [1] is T1, Kappa-type opioid receptor (Homo sapiens, UniProt P41145). Put plainly: Agonist activity at human recombinant kappa opioid receptor expressed in CHO cells assessed as [35S]GTP-gamma-S binding after 3 hrs by liquid scintillation counting. Type of data set: functional, cell-based. Put shortly:
(§1)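 hKOP-CHO membranes (50 μg protein) were incubated with 50 pM [35S]GTP-γ-S and 40 μM GDP. Final buffer was 50 mM Tris-HCl pH 7.4, 100 mM NaCl, 10 mM MgCl2, 1 mM EDTA, 1 mM DTT and 0.1% BSA. Incubation ran 3 hr at 25 °C. Nonspecific binding was set with 40 μM GTP-γ-S. Bound label was separated by vacuum filtration through GF/B and counted.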
Background: GTPγS is a poorly hydrolysed GTP analogue; its binding reports G protein activation.

Data set [2] concerns the target T2, Delta-type opioid receptor (Homo sapiens, UniProt P41143). The data set is described as follows: Displacement of [3H]DADLE from human recombinant delta opioid receptor expressed in CHO cells after 2 hrs by liquid scintillation counting. Type of data set: cell-based. Put shortly: (§2)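 Membranes from CHO cells stably transfected with human DOP, MOP or KOP receptor, in 50 mM Tris-HCl pH 7.4 with a protease inhibitor cocktail. The ~2 nM [3H]radioligand was displaced by 10 drug concentrations, in triplicate, for 2 hr at 25 °C, then filtered over GF/B. Nonspecific binding was set by 20 μM levallorphan (DADLE, DAMGO) or 1 μM (−)-U69,593 (U69,593). Ki (±SD) came from full curves, n=3.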
(Loss of bound radioactivity is the signal in a displacement assay; it reports binding, not function.)

Data set [3] addresses T2, Delta-type opioid receptor. Put plainly: Displacement of [3H]DADLE from human recombinant delta opioid receptor expressed in CHO cells at 10 uM after 2 hrs by liquid scintillation counting. Type of data set: cell-based. Put shortly:
(§3)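 Radioligand (~2 nM) competition on human opioid receptor CHO membranes in Tris-HCl pH 7.4, 2 hr at 25 °C, with GF/B filtration and scintillation counting. Results are percent of control produced by a single test drug concentration, 1 μM or 10 μM as the line states. Nonspecific binding was set by 20 μM levallorphan (DADLE, DAMGO) or 1 μM (−)-U69,593 (U69,593).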

Data set [4] concerns the target T1, Kappa-type opioid receptor. Put plainly: Displacement of [3H]U69593 from human recombinant kappa opioid receptor expressed in CHO cells after 2 hrs by liquid scintillation counting. Type of data set: cell-based. The method, boiled down: as §2
Data set [5] deals with T1, Kappa-type opioid receptor. Put plainly: Agonist activity at human recombinant kappa opioid receptor expressed in CHO cells assessed as [35S]GTP-gamma-S binding after 3 hrs by liquid scintillation counting relative to (-)U50488. The data set is classed as functional, cell-based. Put shortly: as §1
Data set [6] deals with T3, Mu-type opioid receptor (Homo sapiens, UniProt P35372). The data set is described as follows: Displacement of [3H]DAMGO from human recombinant mu opioid receptor expressed in CHO cells after 2 hrs by liquid scintillation counting. The data set is classed as cell-based. The method, boiled down: as §2
T3 sequence (P35372 whole entry): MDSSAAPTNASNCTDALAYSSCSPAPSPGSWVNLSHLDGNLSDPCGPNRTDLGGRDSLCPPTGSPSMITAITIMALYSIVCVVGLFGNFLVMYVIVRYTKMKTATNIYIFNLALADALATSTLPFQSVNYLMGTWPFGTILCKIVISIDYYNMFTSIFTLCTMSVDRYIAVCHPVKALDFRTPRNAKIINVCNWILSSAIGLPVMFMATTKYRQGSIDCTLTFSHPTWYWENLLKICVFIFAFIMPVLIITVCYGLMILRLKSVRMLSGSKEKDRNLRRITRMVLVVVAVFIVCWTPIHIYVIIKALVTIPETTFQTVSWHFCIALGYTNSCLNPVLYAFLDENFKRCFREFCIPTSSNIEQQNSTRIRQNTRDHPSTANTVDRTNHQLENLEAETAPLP
Data set [7] concerns Rhesus monkey. Put plainly: In vivo binding affinity to kappa opioid receptor in iv dosed rhesus monkey assessed as rightward shift in serum prolactin level administered every 20 mins measured every 15 mins by immunoradiometric analysis. The data set is classed as functional. To be noted: Macaca mulatta. Put shortly:
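Chair-trained male rhesus monkeys received i.v. cumulative doses rising in 0.5 log steps every 20 min. Blood was sampled 15 min after each dose, after two baseline samples at −10 and −5 min. Serum prolactin was expressed as change from each subject's pre-injection baseline, as mean ±SEM. ED50 came from linear regression of mean dose-effect points spanning the ED50.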

The target of data set [8] is T1, Kappa-type opioid receptor. Put plainly: Displacement of [3H]U69593 from human recombinant kappa opioid receptor expressed in CHO cells at 10 uM after 2 hrs by liquid scintillation counting. Type of data set: cell-based. The method, boiled down:
as §3

The target in data set [9] is T3, Mu-type opioid receptor. The data set is described as follows: Displacement of [3H]DAMGO from human recombinant mu opioid receptor expressed in CHO cells at 10 uM after 2 hrs by liquid scintillation counting. Type of data set: cell-based. The method, boiled down:
as §3

Data set [10] deals with T2, Delta-type opioid receptor. Put plainly: Displacement of [3H]DADLE from human recombinant delta opioid receptor expressed in CHO cells at 1 uM after 2 hrs by liquid scintillation counting. The data set is classed as cell-based. The method, boiled down: as §3
The target in data set [11] is T1, Kappa-type opioid receptor. The data set is described as follows: Agonist activity at human recombinant kappa opioid receptor expressed in CHO cells assessed as calcium mobilization after 1 hrs by fluorescence analysis relative to U69593. Type of data set: functional, cell-based. The method, boiled down:
(§4)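 CHO cells stably expressing KOP receptor with Gαq16 were plated at 30,000 cells/well and grown overnight at 37 °C. They were loaded with Calcium 5 dye in HBSS with 20 mM HEPES, 0.25% BSA, 1% DMSO and probenecid for 1 h at 37 °C. Compounds were added at 10X after a ~17 sec baseline, and fluorescence (ex 485/em 525 nm) was read every 1.52 sec for 60 sec. EC50 and Emax are given ±SD.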

Data set [12] concerns the target T3, Mu-type opioid receptor. The data set is described as follows: Displacement of [3H]DAMGO from human recombinant mu opioid receptor expressed in CHO cells at 1 uM after 2 hrs by liquid scintillation counting. The data set is classed as cell-based. Put shortly:
as §3

Data set [13] addresses T1, Kappa-type opioid receptor. Put plainly: Agonist activity at human recombinant kappa opioid receptor expressed in CHO cells assessed as calcium mobilization after 1 hrs by fluorescence analysis. Type of data set: functional, cell-based. The method, boiled down: as §4
Background: A change in cytosolic calcium serves as a functional read-out for many receptors and channels.

Data set [14] is described as follows: Chemical solubility of the compound in 50 mM Tris-HCl at pH 7.4. Type of data set: physicochemical. To be noted: buffer.
Data set [15] can be described thus: Chemical solubility of the compound in THF. Type of data set: physicochemical.
Data set [16] concerns the target T1, Kappa-type opioid receptor. Put plainly: Partial agonist activity at human recombinant kappa opioid receptor expressed in CHO cells assessed as [35S]GTP-gamma-S binding after 3 hrs by liquid scintillation counting relative to (-)U50488. Type of data set: functional, cell-based. The method, boiled down:
as §1

Data set [17] concerns the target T1, Kappa-type opioid receptor. The data set is described as follows: Partial agonist activity at human recombinant kappa opioid receptor expressed in CHO cells assessed as [35S]GTP-gamma-S binding after 3 hrs by liquid scintillation counting. Type of data set: functional, cell-based. The method, boiled down:
as §1

SMILES strings stand for the structures.

T1 sequence (P41145 whole entry): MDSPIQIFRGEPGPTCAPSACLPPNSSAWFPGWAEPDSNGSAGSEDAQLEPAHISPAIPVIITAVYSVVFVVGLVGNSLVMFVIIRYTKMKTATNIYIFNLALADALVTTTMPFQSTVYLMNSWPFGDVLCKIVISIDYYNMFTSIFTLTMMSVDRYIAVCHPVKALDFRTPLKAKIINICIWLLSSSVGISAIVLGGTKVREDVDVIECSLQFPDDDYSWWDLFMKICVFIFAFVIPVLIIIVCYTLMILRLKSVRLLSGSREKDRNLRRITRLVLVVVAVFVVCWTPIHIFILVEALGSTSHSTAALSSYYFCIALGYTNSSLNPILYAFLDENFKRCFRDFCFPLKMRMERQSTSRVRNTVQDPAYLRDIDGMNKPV
T2 sequence (P41143 whole entry): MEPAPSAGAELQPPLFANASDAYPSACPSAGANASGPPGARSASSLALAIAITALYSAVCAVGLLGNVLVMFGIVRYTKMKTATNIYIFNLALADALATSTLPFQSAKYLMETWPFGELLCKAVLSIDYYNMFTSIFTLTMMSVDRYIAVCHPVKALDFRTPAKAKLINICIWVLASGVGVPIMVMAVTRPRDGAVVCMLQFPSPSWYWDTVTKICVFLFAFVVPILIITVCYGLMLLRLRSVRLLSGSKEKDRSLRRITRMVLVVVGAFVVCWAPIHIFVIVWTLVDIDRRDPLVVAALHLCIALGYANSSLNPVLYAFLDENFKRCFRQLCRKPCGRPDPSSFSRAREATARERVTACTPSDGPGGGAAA

In the case of `COC(=O)[C@@H]1C[C@H](OC(C)=O)C(=O)[C@H]2[C@@]1(C)CC[C@H]1C(=O)O[C@H](C(=O)c3ccco3)C[C@]21C`, in [1], the EC50 – broadly, the concentration that produces a half-maximal response – is 2130 nM. For the same molecule, the Ki (commonly a dissociation constant, usually derived from enzyme kinetics or from competition with a known ligand) in [2] is > 10000 nM; in data set [4], 80 nM; in data set [6] it was 9800 nM. The Activity in data set [3] came to 91%. Also, in [5], the Emax (commonly the size of the effect at its maximum, as opposed to the concentration needed) worked out at 92%.

In the case of `COC(=O)[C@@H]1C[C@H](OC(C)=O)C(=O)[C@H]2[C@@]1(C)CC[C@H]1C(=O)O[C@H](c3ccoc3)C[C@]21C` [SALVINORIN A], the ED50 – broadly, the dose at which the effect has come halfway, by size or by number of responders – in [7] was found to be 0.0037 mg/kg.

`COC(=O)[C@@H]1C[C@H](OC(C)=O)C(=O)[C@H]2[C@@]1(C)CC[C@H]1C(=O)O[C@H](C(=O)c3cc4ccccc4o3)C[C@]21C`: the Activity came to 92% in data set [8], 91% in data set [3] and 100% in data set [9]. In addition, the Ki in data set [2], in data set [4] and in data set [6] was > 10000 nM each time.

Regarding `COC(=O)[C@@H]1C[C@H](OC(C)=O)C(=O)[C@H]2[C@@]1(C)CC[C@H]1C(=O)O[C@H](C(=O)c3cccc(C(N)=O)c3)C[C@]21C`, the 50% effective concentration (EC50) in data set [1] came out at 730 nM; in [13] it was 75.4 nM. Also, the Ki is > 10000 nM in data set [2], 40 nM in data set [4] and > 10000 nM in data set [6]. For the same molecule, the Activity in data set [10] stood at 52%; in [12], 84%. Further, the Emax in data set [11] was 97%; in data set [5] it was 92%.

As for `COC(=O)[C@@H]1C[C@H](OC(C)=O)C(=O)[C@H]2[C@@]1(C)CC[C@H]1C(=O)O[C@H](C(=O)c3cccc(C#N)c3)C[C@]21C`, the Ki in data set [2] was > 10000 nM; in [4], 220 nM; in [6], > 1000 nM. Also, the Activity in data set [10] is 68%; in data set [12], 61%.

On to `COC(=O)[C@@H]1C[C@H](OC(C)=O)C(=O)[C@H]2[C@@]1(C)CC[C@H]1C(=O)O[C@H](C(=O)c3csc4ccccc34)C[C@]21C`, for which the Ki is > 1000 nM in data set [2], > 10000 nM in data set [4] and > 1000 nM in data set [6]. In addition, the values for the Activity in [10] and in data set [12] were 56% and 60%, respectively.

For the molecule `COC(=O)[C@@H]1C[C@H](OC(C)=O)C(=O)[C@H]2[C@@]1(C)CC[C@H]1C(=O)O[C@H](/C=C\c3ccoc3)C[C@]21C`, the Activity in [3] stood at 94%. For the same molecule, the solubility entry in data set [14] is given as “Insoluble”. In addition, in data set [5], the Emax came out at 105%.

As to `COC(=O)[C@@H]1C[C@H](OC(C)=O)C(=O)[C@H]2[C@@]1(C)CC[C@H]1C(=O)O[C@H](c3ccco3)C[C@]21C`, the concentration for a half-maximal effect (EC50) is 140 nM in [1] and 12.2 nM in data set [13]. The Ki in [2] was > 10000 nM; in data set [6], > 1000 nM. Also, the Activity in data set [10] stood at 99%; in data set [12] it was 81%. For the same molecule, the Emax in [11] was found to be 97%; in [5], 104%.

Turning to `COC(=O)[C@@H]1C[C@H](OC(C)=O)C(=O)[C@H]2[C@@]1(C)CC[C@H]1C(=O)O[C@H](C(=O)c3ccsc3)C[C@]21C`, in data set [1], the EC50 came out at 620 nM. In addition, the Ki is > 10000 nM in data set [2], 31 nM in data set [4] and 2530 nM in data set [6]. The Activity in data set [3] was 88%. The Emax in data set [5] stood at 88%.

For `COC(=O)[C@@H]1C[C@H](OC(C)=O)C(=O)[C@H]2[C@@]1(C)CC[C@H]1C(=O)O[C@H](C=O)C[C@]21C`, in [15], the solubility result is reported as “Insoluble”.

Regarding `COC(=O)[C@@H]1C[C@H](OC(C)=O)C(=O)[C@H]2[C@@]1(C)CC[C@H]1C(=O)O[C@@H](c3ccoc3)C[C@]21C` [12-EPI-SALVINORIN A], the Activity in [3] was 74%; in [9] it was 72%. Also, the ED50 in data set [7] is 0.038 mg/kg.

For `COC(=O)[C@@H]1C[C@H](OC(C)=O)C(=O)[C@H]2[C@@]1(C)CC[C@H]1C(=O)O[C@H](C(=O)c3ccccc3)C[C@]21C`, the inhibition constant Ki in [2] was > 10000 nM; in [4], 70 nM; in data set [6], 1490 nM. The Activity in [3] was found to be 100%. Also, in data set [16], the Emax is 74%. Besides, in data set [17], the EC50 stood at 2280 nM.

For the molecule `COC(=O)[C@@H]1C[C@H](OC(C)=O)C(=O)[C@H]2[C@@]1(C)CC[C@H]1C(=O)O[C@H](C(=O)c3cccs3)C[C@]21C`, the EC50 in data set [1] came to 1630 nM. For the same molecule, the Ki is > 10000 nM in [2], 36 nM in data set [4] and > 10000 nM in data set [6]. For the same molecule, the figures for the Activity in data set [3] and in data set [9] were 99% and 65%, respectively. The Emax in data set [5] is 95%.
